In brackets after ≈: the same amount, converted by molar mass.
Tests used:
Type in all cases: functional
Pseudomonas aeruginosa [1] = assay: Antibacterial activity against Pseudomonas aeruginosa by agar dilution method
In short: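 Agar dilution susceptibility testing on Mueller Hinton agar, performed by Fujisawa Pharmaceuticals; MIC50/80/90 denote concentration inhibiting that percent of isolates.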

Pseudomonas aeruginosa [2] = assay: Antibacterial activity against Pseudomonas aeruginosa ATCC 27853 by microdilution method
In short: (§1)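 MIC (µg/ml) by broth microdilution in Mueller Hinton medium per NCCLS guidance; E. coli ATCC 25922 and P. aeruginosa ATCC 27853.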

Escherichia coli [3] = assay: Antibacterial activity against Escherichia coli ATCC 25922 by microdilution method; in short: as §1
Escherichia coli [4] = assay: Inhibition of transcription-translation activity in Escherichia coli
In short: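 Coupled in vitro transcription–translation using E. coli extracts; IC50 in µM.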

Escherichia coli [5] = assay: Antibacterial activity against Escherichia coli ATCC 25922 by microdilution method in presence of serum
In short: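 Broth microdilution in MH medium per NCCLS, run with and without 50% mouse serum; MIC (µg/ml) in serum reported as fold shift relative to serum-free MIC; strains E. coli ATCC 25922 and P. aeruginosa ATCC 27853.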

Structure (SMILES)	MIC50 (Pseudomonas aeruginosa [1])	MIC80 (Pseudomonas aeruginosa [1])	MIC90 (Pseudomonas aeruginosa [1])	MIC (Pseudomonas aeruginosa [2])	MIC (Escherichia coli [3])	IC50 (Escherichia coli [4])	Fold change (Escherichia coli [5])
CN(C)[C@@H]1C(O)=C(C(N)=O)C(=O)[C@@]2(O)C(O)=C3C(=O)c4c(O)cccc4[C@@](C)(O)[C@H]3C[C@@H]12 [TETRACYCLINE]	32 µg/mL (≈ 72 µM)	64 µg/mL (≈ 144 µM)	64 µg/mL (≈ 144 µM)				
O=C(N[C@H](CO)[C@H](O)c1ccc([N+](=O)[O-])cc1)C(Cl)Cl [CHLORAMPHENICOL]	> 128 µg/mL	> 128 µg/mL	> 128 µg/mL				
C[C@@H](O)[C@H]1C(=O)N2C(C(=O)O)=C(SCCNC=N)C[C@H]12 [IMIPENEM ANHYDROUS]	2 µg/mL (≈ 6.68 µM)	16 µg/mL (≈ 53.4 µM)	16 µg/mL (≈ 53.4 µM)				
CC(C)(O/N=C(\C(=O)N[C@@H]1C(=O)N2C(C(=O)[O-])=C(C[n+]3ccccc3)CS[C@H]12)c1csc(N)n1)C(=O)O [CEFTAZIDIME]	2 µg/mL (≈ 3.66 µM)	8 µg/mL (≈ 14.6 µM)	16 µg/mL (≈ 29.3 µM)				
Cl.N[C@@H]1C[C@H](N)CN(c2nc(Nc3ccc(NC(=O)c4cc(Cl)cnc4O)c(O)c3)nc(N3C[C@H](N)C[C@H](N)C3)n2)C1				≤ 0.5 µg/mL	4 µg/mL	3 µM	2
CCN1CCN(C(=O)N[C@@H](C(=O)N[C@@H]2C(=O)N3[C@@H]2SC(C)(C)[C@@H]3C(=O)O)c2ccccc2)C(=O)C1=O [PIPERACILLIN]	8 µg/mL (≈ 15.5 µM)	32 µg/mL (≈ 61.8 µM)	64 µg/mL (≈ 124 µM)				
CCn1cc(C(=O)Nc2ccc(Nc3nc(N4C[C@H](N)C[C@H](N)C4)nc(N4C[C@H](N)C[C@H](N)C4)n3)cc2)c(=O)c2cc(F)c(N3CCNCC3)cc21.Cl				1 µg/mL	≤ 0.5 µg/mL	2 µM	
CCn1cc(C(=O)Nc2ccc(Nc3nc(N4C[C@H](N)C[C@H](N)C4)nc(N4C[C@H](N)C[C@H](N)C4)n3)cc2)c(=O)c2cnc(N3CCNCC3)nc21.Cl				1 µg/mL	32 µg/mL	0.9 µM	
Cl.N[C@@H]1C[C@H](N)CN(c2nc(Nc3ccc(NC(=O)c4ncccc4O)c(O)c3)nc(N3C[C@H](N)C[C@H](N)C3)n2)C1				4 µg/mL	8 µg/mL	10 µM	
Cl.N[C@@H]1C[C@H](N)CN(c2nc(N3C[C@H](N)C[C@H](N)C3)c(Cl)c(Nc3ccc(NC(=O)C4=CN(C5CC5)C5C=C(N6CCNCC6)C(F)=CC5C4=O)cc3)c2Cl)C1 (stereo not given in full)				8 µg/mL	8 µg/mL	0.8 µM	
Cl.N[C@@H]1C[C@H](N)CN(c2nc(Nc3ccc(NC(=O)c4ccccc4O)c(O)c3)nc(N3C[C@H](N)C[C@H](N)C3)n2)C1				2 µg/mL	4 µg/mL	11 µM	
CCn1cc(C(=O)Nc2ccc(Nc3nc(N4C[C@H](N)C[C@H](N)C4)nc(N4C[C@H](N)C[C@H](N)C4)n3)cc2)c(=O)c2cc3c(cc21)OCO3.Cl				1 µg/mL	1 µg/mL	3 µM	
Cl.N[C@@H]1C[C@H](N)CN(c2nc(Nc3ccc(NC(=O)c4cc(Cl)ccc4O)c(O)c3)nc(N3C[C@H](N)C[C@H](N)C3)n2)C1				1 µg/mL	4 µg/mL	9 µM	
CCn1cc(C(=O)O)c(=O)c2ccc(C)nc21 [NALIDIXIC ACID]						> 100 µM	
NCC[C@H](O)C(=O)N[C@@H]1C[C@H](N)[C@@H](O[C@H]2O[C@H](CN)[C@@H](O)[C@H](O)[C@H]2O)[C@H](O)[C@H]1O[C@H]1O[C@H](CO)[C@@H](O)[C@H](N)[C@H]1O [AMIKACIN]	4 µg/mL (≈ 6.83 µM)	8 µg/mL (≈ 13.7 µM)	32 µg/mL (≈ 54.6 µM)				
Cl.N[C@@H]1C[C@H](N)CN(c2nc(Nc3ccc(NC(=O)c4ccc(Cl)cc4)c(O)c3)nc(N3C[C@H](N)C[C@H](N)C3)n2)C1	4 µg/mL	4 µg/mL	8 µg/mL				
CCN1CCN(c2cc3c(cc2F)c(=O)c(C(=O)Nc2ccc(Nc4nc(N5C[C@H](N)C[C@H](N)C5)nc(N5C[C@H](N)C[C@H](N)C5)n4)cc2)cn3C2CC2)CC1.Cl				2 µg/mL	≤ 0.5 µg/mL	1.3 µM	
Cl.N[C@@H]1C[C@H](N)CN(c2nc(Nc3ccc(NC(=O)c4cccnc4O)c(O)c3)nc(N3C[C@H](N)C[C@H](N)C3)n2)C1				≤ 0.5 µg/mL	8 µg/mL	4 µM	
Cl.N[C@@H]1C[C@H](N)CN(c2nc(Nc3ccc(NC(=O)c4cnc5ccccc5c4O)c(O)c3)nc(N3C[C@H](N)C[C@H](N)C3)n2)C1				1 µg/mL	1 µg/mL	5 µM	
Cl.N[C@@H]1C[C@H](N)CN(c2nc(Nc3ccc(NC(=O)c4cn(C5CC5)c5cc(N6CCNCC6)c(F)cc5c4=O)cc3)nc(N3C[C@H](N)C[C@H](N)C3)n2)C1				2 µg/mL	64 µg/mL	0.4 µM	
CCn1cc(C(=O)Nc2ccc(Nc3nc(N4C[C@H](N)C[C@H](N)C4)nc(N4C[C@H](N)C[C@H](N)C4)n3)cc2)c(=O)c2ccc(C)nc21.Cl				2 µg/mL	4 µg/mL	2 µM	
CC1COc2c(N3CCNCC3)c(F)cc3c(=O)c(C(=O)Nc4ccc(Nc5nc(N6C[C@H](N)C[C@H](N)C6)nc(N6C[C@H](N)C[C@H](N)C6)n5)cc4)cn1c23.Cl (stereo not given in full)				8 µg/mL	16 µg/mL	1 µM	

Further lines, with some results ahead:

MIC50 (Pseudomonas aeruginosa [1])	MIC80 (Pseudomonas aeruginosa [1])	MIC90 (Pseudomonas aeruginosa [1])	MIC (Pseudomonas aeruginosa [2])	MIC (Escherichia coli [3])	IC50 (Escherichia coli [4])	Structure (SMILES)	Fold change (Escherichia coli [5])
			2 µg/mL	1 µg/mL	18 µM	Cl.N[C@@H]1C[C@H](N)CN(c2nc3nc(Nc4ccc(NC(=O)c5ccc6ccccc6c5O)cc4)nc(N4C[C@H](N)C[C@H](N)C4)c3[nH]2)C1	
			8 µg/mL	≤ 0.5 µg/mL	18 µM	Cl.N[C@@H]1C[C@H](N)CN(c2cc(Nc3ccc(NC(=O)c4ccc5ccccc5c4O)cc3)nc(N3C[C@H](N)C[C@H](N)C3)n2)C1	
			≤ 0.5 µg/mL	1 µg/mL	24 µM	Cl.N[C@@H]1C[C@H](N)CN(c2nc(Nc3ccc(NC(=O)c4ccc5ccccc5c4O)cc3)nc(N3C[C@H](N)C[C@H](N)C3)n2)C1	
			1 µg/mL	4 µg/mL	5 µM	Cl.N[C@@H]1C[C@H](N)CN(c2nc(Nc3ccc(NC(=O)c4cnc5ccccc5c4O)cc3)nc(N3C[C@H](N)C[C@H](N)C3)n2)C1	
			2 µg/mL	2 µg/mL	12 µM	Cl.N[C@@H]1C[C@H](N)CN(c2cc(Nc3ccc(NC(=O)c4ccc5ccccc5c4O)cc3)cc(N3C[C@H](N)C[C@H](N)C3)c2)C1	
			1 µg/mL	2 µg/mL	26 µM	Cl.N[C@@H]1C[C@H](N)CN(c2cc(Nc3ccc(NC(=O)c4ccc5ccccc5c4O)cc3)cc(N3C[C@H](N)C[C@H](N)C3)n2)C1	
			1 µg/mL	2 µg/mL	14 µM	Cl.N[C@@H]1C[C@H](N)CN(c2nc(N3C[C@H](N)C[C@H](N)C3)c(Cl)c(Nc3ccc(NC(=O)c4ccc5ccccc5c4O)cc3)c2Cl)C1	
			≤ 0.5 µg/mL	≥ 64 µg/mL	2.2 µM	Cl.N[C@@H]1C[C@H](N)CN(c2cc(Nc3ccc(NC(=O)c4cnc5ccccc5c4O)cc3)cc(N3C[C@H](N)C[C@H](N)C3)n2)C1	
			1 µg/mL	4 µg/mL	24 µM	Cl.N[C@@H]1C[C@H](N)CN(c2nc(Nc3ccc(NC(=O)c4cnc5ccccc5c4O)c(Cl)c3)nc(N3C[C@H](N)C[C@H](N)C3)n2)C1	
			≤ 0.5 µg/mL	2 µg/mL	16 µM	Cl.N[C@@H]1C[C@H](N)CN(c2cc(Nc3ccc(NC(=O)c4ccc5ccccc5c4O)cc3)nc(N3C[C@H](N)C[C@H](N)C3)c2)C1	
			≤ 0.5 µg/mL	1 µg/mL	24 µM	Cl.N[C@@H]1C[C@H](N)CN(c2nc(Nc3ccc(NC(=O)c4ccc5ccccc5c4)cc3)nc(N3C[C@H](N)C[C@H](N)C3)n2)C1	
			2 µg/mL	4 µg/mL		Cl.N[C@@H]1C[C@H](N)CN(c2nc(Nc3ccc(NC(=O)c4ccc5cccnc5c4O)cc3)nc(N3C[C@H](N)C[C@H](N)C3)n2)C1	
			1 µg/mL	1 µg/mL		Cl.N[C@@H]1C[C@H](N)CN(c2nc(N3C[C@H](N)C[C@H](N)C3)c3[nH]c(Nc4ccc(NC(=O)c5cnc6ccccc6c5O)cc4)nc3n2)C1	
			16 µg/mL	8 µg/mL	0.4 µM	Cl.N[C@@H]1C[C@H](N)CN(c2nc(N3C[C@H](N)C[C@H](N)C3)c3[nH]c(Nc4ccc(NC(=O)c5ccc6cccnc6c5O)cc4)nc3n2)C1	

— ChEMBL document CHEMBL1145648, “Antibacterial activity in serum of the 3,5-diamino-piperidine translation inhibitors” (Bioorg Med Chem Lett, 2008)
